# Dynein transport – dynein cargo transport inhibition; 3617.4 mouse cells, GR-EGFP nuclear translocation imaging; test concentration mostly 20 µM; stimulated with dexamethasone, 1 µM; stronger effect = lower value; z-score, hits read low; 0.47% of 220,000 active; AID 1381;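 active = plate z-score of nuclear minus cytoplasmic receptor signal below a set negative limit, without overly bright fluorescence or cell loss, cut at about -3.5 in these data, passing the limit was not always enough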;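 note: z-score of nuclear minus cytoplasmic ring GR-EGFP intensity difference per well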
#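 Buffer or medium: tet-free medium with charcoal-stripped serum / Also added: dexamethasone agonist, 1.0 µM final, for 30 min / Timing: induction 48 h, compound 1 h, agonist 30 min / Measured by: high-content fluorescence imaging after fixation / Read-out: nuclear-to-cytoplasmic GR-EGFP distribution per well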
# PGE2 EP2 inh – EP2 receptor (human) inhibition; inhibition, % at 25 µM; P43116; 0.52% of 260,000 active; C6 glioma cells expressing human EP2, cAMP TR-FRET; cells stimulated with saturating PGE2; AID 1422;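 active = percent inhibition above 40 after rounding to a whole number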;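 note: rat C6 glioma host cells with rolipram phosphodiesterase inhibitor present; the protocol text gives 20 µM as final concentration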
# Target sequence (P43116 whole entry, looked up): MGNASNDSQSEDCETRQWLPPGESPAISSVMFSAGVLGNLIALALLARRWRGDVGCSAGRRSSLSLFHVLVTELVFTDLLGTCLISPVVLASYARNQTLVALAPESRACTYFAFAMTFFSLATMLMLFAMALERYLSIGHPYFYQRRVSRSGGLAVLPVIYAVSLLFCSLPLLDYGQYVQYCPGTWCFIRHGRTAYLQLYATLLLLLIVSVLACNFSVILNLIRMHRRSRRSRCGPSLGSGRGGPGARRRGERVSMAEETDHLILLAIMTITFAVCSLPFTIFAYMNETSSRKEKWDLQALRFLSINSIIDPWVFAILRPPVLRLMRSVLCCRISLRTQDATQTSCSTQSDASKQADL
# Hsp70 act – transcriptional activators of Hsp70; activation, % at 10 µM; HeLa Hsp70 promoter luciferase reporter, luminescence; scaled: vehicle 0, proteasome-inhibitor control 100%; 0.04% of 200,000 active;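 active = activation above the mean across all tested compounds plus 3 SD, cutoff set per campaign, cut at about 5.5% in these data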;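 note: 100% = MG132 at 30 µM as the positive control and 0% = DMSO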
# EP2 modulator – EP2 receptor (human) modulation; P43116; EP2-expressing cells, cAMP HTRF FRET, PGE2 co-stimulation; induction, % at 25 µM; 0.83% of 260,000 active;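 active = compounds whose cAMP rise, as percent of the full-agonist control response, exceeds 60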;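 note: rat C6 glioma line stably carrying human EP2 under a CMV promoter; the protocol text gives 20 µM as final concentration; 100% = response of wells given 1 µM PGE2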
# Dynein inh conf – dynein cargo transport inhibition, confirmation; calls only at 20 µM; shares compounds with Dynein transport; 3617.4 GR-EGFP nuclear translocation imaging, dexamethasone-induced; 69% of 1,000 active;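 active = inhibition of receptor movement into the nucleus at or above a set limit in both runs, with normal cell brightness and cell count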;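 note: dexamethasone at 1 µM final in well for 30 min; nuclear minus cytoplasmic GR-EGFP mean intensity difference in channel 2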
# * hit, by the source's call; i = inactive; ? = inconclusive; / = not tested or not shown; + = active, no number. Sampled rows, rich in hits. Any-hit rate of the full collection: about 1.7%.
SMILES,Dynein transport,PGE2 EP2 inh,Hsp70 act,EP2 modulator,Dynein inh conf
COCCn1c(C)cc(C(=O)CSc2nc3ccccc3c(=O)[nH]2)c1C,0.248,3.7,-0.2,-52.9,/
COc1ccccc1NS(=O)(=O)c1cc([N+](=O)[O-])ccc1N/N=C/c1c[nH]c2ccccc12,-4.13,11.4,-0.3,-30.8,i
Cc1ccc(NN2C(=O)C=C(c3ccccc3)C2=O)cc1,-4.5*,48.0*,-0.1,-92.7,+
C#CC(=O)N(c1ccc(OC)c(OC)c1)C(C(=O)NC1CCCC1)c1cccs1 (configuration not stated),-4.73*,15.0,-0.1,26.7,+
O=[N+]([O-])c1ccc(N2CCN(c3ccc(Cl)nn3)CC2)cc1NC1CC1,-8.38,2.6,-0.1,/,i
O=C(CCl)N(C/C=C/c1ccccc1)c1ccc2c(c1)OCCO2,-3.95*,9.6,0.0,-55.1,+
N#Cc1cccc(N=c2ssnc2Cl)c1,-4.37,10.8,-0.1,-68.6,+
CC(C)(C)NC(=S)N/N=C\c1ccc(-c2ccc([N+](=O)[O-])cc2)o1,-5.97,9.8,/,-10.8,i
COc1ccc(C2(C(=O)NC(C)Cc3ccccc3)CCOCC2)cc1OC (configuration not stated),/,6.8,/,-5.4,/
COC(=O)c1cc(NC(=O)c2ccccc2)c(=O)oc1/C=C/Nc1ccc(Oc2ccccc2)cc1,-7.61,3.9,-0.2,18.7,i
COc1ccc(N=C2S/C(=C\c3ccc(N4CCOCC4)o3)C(=O)N2CCc2c[nH]c3ccccc23)cc1,-9.05,7.0,0.6,23.2,+
CCOC(=O)c1cccc(NC(=O)CSc2nc3cc4c(cc3cc2C#N)OCO4)c1,/,28.2,/,50.9,/
Cc1cc(C)c2[nH]c(=O)c(CN(C(=S)NCC3CCCO3)C3CCCCC3)cc2c1 (configuration not stated),/,11.4,/,-61.2,/
Clc1ccc(-c2nnc(Sc3nc4ccccc4o3)c3ccccc23)cc1,-4.1*,18.8,-0.3,1.5,+
CCOc1ccc2nc(SC3CC(=O)N(c4ccc(OC)cc4OC)C3=O)sc2c1 (configuration not stated),-4.9*,8.1,0.1,-39.6,+
COc1ccccc1NS(=O)(=O)c1cc([N+](=O)[O-])ccc1N/N=C/c1sc(N2CCOCC2)nc1-c1ccccc1,-11.8,2.8,-0.3,47.6,i
Clc1ccc(C2=NN(c3ccccc3)C(c3ccco3)C2)cc1 (configuration not stated),0.548,10.9,/,24.6,/
C=C(CC)C(=O)c1ccc(OCC(=O)O)c(Cl)c1Cl,-3.74*,12.9,-0.2,6.7,+
COC/C=C/C1=CC2=CC(=O)C(C)(OC(=O)c3cnc4ccccc4n3)C(=O)C2=CN1Cc1ccc(OC)cc1 (configuration not stated),-5.17*,10.7,/,-5.3,+
CC(C)(C)c1ncc(C(=O)Nc2cccc(C(=O)N3CCOCC3)c2)cn1,/,6.8,/,-16.6,/
Cc1ccc(-c2nc3cnccn3c2Nc2ccccc2)o1,-3.85*,13.1,/,-36.6,i
CCc1ccc(NC(=O)CSc2nc3cc(OC)ccc3cc2C#N)cc1,/,18.9,/,26.8,/
CS(=O)(=O)c1ncc(Cl)c(C(=O)Nc2ccc3ccccc3c2)n1,-4.22*,5.4,0.9,-32.7,+
COCCn1nnnc1C(c1ccc(OC)cc1OC)N1CCN(C2CCCC2)CC1 (configuration not stated),/,16.5,/,-1.6,/
O=[N+]([O-])c1ccc(N/N=C/c2c[nH]c3ccccc23)cc1,-8.38,25.5,0.0,-15.5,+
SMILES,Dynein transport,PGE2 EP2 inh,Hsp70 act,EP2 modulator,Dynein inh conf
O=c1[nH]ncc(NCCc2ccccc2)c1Cl,-0.69,8.6,-0.5,11.8,/
Cc1ccc2cc(CN(C(=S)NCc3ccco3)C3CCCC3)c(=O)[nH]c2c1,/,15.1,/,45.3,/
COc1ccc(NC(=O)C2CCN(C(=O)c3cccc(OC)c3)CC2)cc1,/,15.2,/,-2.0,/
COC(=O)C1=C(C)N(Cc2ccc(C)cc2)C(=O)/C1=C\c1cc(OC)c(OC)c(OC)c1,-3.5*,12.3,-0.4,7.4,+
O=C1CC(Sc2nnc(-c3ccccc3O)o2)C(=O)N1c1ccccc1 (configuration not stated),-6.46*,/,0.2,19.7,i
N#CC(C#N)=Cc1cc2ccccc2nc1N1CCCCC1,-4.38*,5.7,-0.5,2.5,?
COC(=O)c1[nH]c2ccc(C)cc2c1N,/,6.0,/,-135.1,/
